{"source": "ChEMBL document CHEMBL1126139", "about": "(J Med Chem, 1992)", "key": {"Mus musculus [1]": {"species": "Mus musculus", "assay": "Change in input resistance of cultured spinal cord neurons produced at a dose 1 mM+100 uM strychnine", "assay_type": "functional"}, "Mus musculus [2]": {"species": "Mus musculus", "assay": "Change in input resistance of cultured spinal cord neurons produced at a dose 100 uM+100 uM tetrodotoxin", "assay_type": "functional"}, "Mus musculus [3]": {"species": "Mus musculus", "assay": "Change in input resistance of cultured spinal cord neurons produced at a dose 1 mM+100 uM tetrodotoxin", "assay_type": "functional"}, "Mus musculus [4]": {"species": "Mus musculus", "assay": "Change in input resistance of cultured spinal cord neurons produced at a dose 1 mM", "assay_type": "functional"}, "[5]": {"molecular_target": "T1, Glycine receptor subunit alpha-1 (Rattus norvegicus, UniProt P07727)", "T1 sequence (P07727 whole entry)": "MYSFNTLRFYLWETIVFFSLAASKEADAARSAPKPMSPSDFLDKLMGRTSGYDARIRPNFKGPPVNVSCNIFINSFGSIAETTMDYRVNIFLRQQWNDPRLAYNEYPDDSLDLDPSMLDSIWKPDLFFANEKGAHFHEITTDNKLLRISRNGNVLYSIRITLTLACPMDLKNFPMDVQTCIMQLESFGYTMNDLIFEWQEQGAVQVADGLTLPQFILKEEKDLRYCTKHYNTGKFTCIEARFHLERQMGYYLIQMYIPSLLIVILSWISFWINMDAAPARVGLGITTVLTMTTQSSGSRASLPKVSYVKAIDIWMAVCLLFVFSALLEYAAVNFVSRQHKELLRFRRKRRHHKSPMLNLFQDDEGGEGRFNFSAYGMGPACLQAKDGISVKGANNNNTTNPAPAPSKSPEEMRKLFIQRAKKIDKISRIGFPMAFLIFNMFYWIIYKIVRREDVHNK", "assay": "Inhibitory concentration required to inhibit [3H]strychnine binding to […]", "procedure,_shortened": "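[3H]Strychnine displacement; IC50 obtained by nonlinear curve fitting to a Langmuir isotherm.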"}, "Mus musculus [6]": {"species": "Mus musculus", "assay": "Change in input resistance of cultured spinal cord neurons produced at a dose 100 uM", "assay_type": "functional"}, "Mus musculus [7]": {"species": "Mus musculus", "assay": "Change in input resistance of cultured spinal cord neurons produced at a dose 1 mM+100 uM bicuculline+3 uMtetrodotoxin", "assay_type": "functional"}, "Mus musculus [8]": {"species": "Mus musculus", "assay": "Change in input resistance of cultured spinal cord neurons produced at a dose 100 uM+100 uM bicuculline+3 uM tetrodotoxin", "assay_type": "functional"}, "[9]": {"molecular_target": "T1, Glycine receptor subunit alpha-1", "assay": "Inhibitory concentration required to inhibit [3H]strychnine binding to […] of rat spinal cord membranes."}, "[10]": {"assay": "Ability to displace [3H]strychnine-sensitive glycine receptor binding to rat spinal cord membranes; at 100 uM"}, "Mus musculus [11]": {"species": "Mus musculus", "assay": "Change in input resistance of cultured spinal cord neurons produced at a dose 100 uM tetrodotoxin", "assay_type": "functional"}}, "data": [{"smiles": "O=C(O)C1CNC1", "values": [{"measurement": "Activity", "setting": "Mus musculus [1]", "value": 37.7, "unit": "%"}, {"measurement": "Activity", "setting": "Mus musculus [2]", "value": 10.7, "unit": "%"}, {"measurement": "Activity", "setting": "Mus musculus [3]", "value": 71.7, "unit": "%"}, {"measurement": "Activity", "setting": "Mus musculus [4]", "value": 83.1, "unit": "%"}, {"measurement": "IC50", "setting": "[5]", "value": 23.7, "unit": "µM"}, {"measurement": "Activity", "setting": "Mus musculus [6]", "value": 9.4, "unit": "%"}]}, {"smiles": "O=C(O)C1CCNCC1", "note": "[ISONIPECOTIC ACID]", "values": [{"measurement": "Activity", "setting": "Mus musculus [4]", "value": 73.6, "unit": "%"}, {"measurement": "Activity", "setting": "Mus musculus [7]", "value": 0.1, "unit": "%"}, {"measurement": "IC50", "setting": "[5]", "value": 94.1, "unit": "µM"}, {"measurement": "Activity", "setting": "Mus musculus [6]", "value": 19.2, "unit": "%"}, {"measurement": "Activity", "setting": "Mus musculus [8]", "value": 3, "unit": "%"}]}, {"smiles": "O=C(O)C1CCN1", "note": "(stereo not given)", "values": [{"measurement": "IC50", "setting": "[5]", "value": 399, "unit": "µM"}]}, {"smiles": "O=C(O)[C@@H]1CCCN1", "note": "(stereo in doubt) [PROLINE]", "values": [{"measurement": "IC50", "setting": "[5]", "value": 414, "unit": "µM"}]}, {"smiles": "C[C@@H](N)C(=O)O", "note": "[D-ALANINE]", "values": [{"measurement": "IC50", "setting": "[9]", "value": 90.9, "unit": "µM"}]}, {"smiles": "NCCC(=O)O", "note": "[BETA-ALANINE]", "values": [{"measurement": "IC50", "setting": "[9]", "value": 11.6, "unit": "µM"}]}, {"smiles": "C[C@H](N)C(=O)O", "note": "[ALANINE]", "values": [{"measurement": "IC50", "setting": "[5]", "value": 198, "unit": "µM"}]}, {"smiles": "O=C(O)[C@@H]1CCCN1", "note": "(stereo in doubt; 8) [PROLINE]", "values": [{"measurement": "IC50", "setting": "[5]", "value": 17.2, "unit": "µM"}]}, {"smiles": "O=C(O)c1cc[nH]c1", "values": [{"measurement": "inhibition", "setting": "[10]", "value": 46, "unit": "%"}]}, {"smiles": "O=C(O)C1C=CCN1", "note": "(stereo not given)", "values": [{"measurement": "IC50", "setting": "[5]", "value": 242, "unit": "µM"}]}, {"smiles": "O=C(O)C1=CCNC1", "values": [{"measurement": "Activity", "setting": "Mus musculus [1]", "value": 4.7, "unit": "%"}, {"measurement": "Activity", "setting": "Mus musculus [3]", "value": 37.2, "unit": "%"}, {"measurement": "Activity", "setting": "Mus musculus [4]", "value": 60.4, "unit": "%"}, {"measurement": "IC50", "setting": "[5]", "value": 7.9, "unit": "µM"}, {"measurement": "Activity", "setting": "Mus musculus [6]", "value": 22.7, "unit": "%"}, {"measurement": "Activity", "setting": "Mus musculus [11]", "value": 5.1, "unit": "%"}]}]}
